Key:
Assay type in all cases: functional
[1] = tested on: Escherichia coli; assay: Antimicrobial activity against Escherichia coli O157:H7 ATCC 43894 assessed as growth inhibition rate at 4 mg/l after 72 hr by spectrophotometry; conditions: O157:H7 ATCC 43894, 72 h, read-out: GI
[2] = tested on: Salmonella typhimurium; assay: Antimicrobial activity against Salmonella enterica subsp. enterica serovar Typhimurium ATCC 14028 assessed as growth inhibition rate at 4 mg/l after 72 hr by spectrophotometry; conditions: ATCC 14028, 72 h, read-out: GI
Procedure, shortened: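 Salmonella Typhimurium ATCC 14028 grown in nutrient broth at 30 °C, precultured 24 h, then subcultured 1:100 for 18 h before testing. Single volatile compounds (>95% pure) were added. OD was read every 24 h over 72 h in a Bioscreen C, with 10% Tween 80 as the comparison control.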

[3] = tested on: Staphylococcus aureus; assay: Antimicrobial activity against Staphylococcus aureus ATCC 25923 assessed as growth inhibition rate at 4 mg/l after 72 hr by spectrophotometry; conditions: ATCC 25923, 72 h, read-out: GI
[4] = tested on: Bacillus cereus; assay: Antimicrobial activity against Bacillus cereus ATCC 11778 assessed as growth inhibition rate at 4 mg/l after 72 hr by spectrophotometry; conditions: ATCC 11778, 72 h, read-out: GI
Procedure, shortened: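 Pure volatile compounds (purity >95%; one at 90%) were tested against B. cereus ATCC 11778. The strain was grown at 30 °C in nutrient broth for 24 h, then subcultured for 18 h. Optical density was read in a Bioscreen C every 24 h for 72 h, with 10% Tween 80 as the control.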

[5] = tested on: Vibrio parahaemolyticus; assay: Antimicrobial activity against Vibrio parahaemolyticus ATCC 33844 assessed as growth inhibition rate at 4 mg/l after 72 hr by spectrophotometry; conditions: ATCC 33844, 72 h, read-out: GI
[6] = tested on: Listeria monocytogenes; assay: Antimicrobial activity against Listeria monocytogenes ATCC 19111 assessed as growth inhibition rate at 4 mg/l after 72 hr by spectrophotometry; conditions: ATCC 19111, 72 h, read-out: GI
Procedure, shortened: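 L. monocytogenes was grown at 30 °C in tryptic soy broth, subcultured for 18 h, and exposed to pure volatile compounds (>95% purity). Growth was followed by Bioscreen C optical density every 24 h for 72 h against a 10% Tween 80 control.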

## CC1=CC[C@@H]2C3C(C(C)C)CCC2(C)[C@@H]13 (stereo partly drawn) [(-)-ALPHA-COPAENE]
[1]
  inhibition of growth at 4 µg/mL: 0%
[2]
  inhibition of growth at 4 µg/mL: 0.1%
[3]
  inhibition of growth at 4 µg/mL: 5.7%
[4]
  inhibition of growth at 4 µg/mL: 5.9%
[5]
  inhibition of growth at 4 µg/mL: 0%
[6]
  inhibition of growth at 4 µg/mL: 0%
